According to ChEMBL document CHEMBL3124864, “Development of antimycobacterial tetrahydrothieno[2,3-c]pyridine-3-carboxamides and hexahydrocycloocta[b]thiophene-3-carboxamides: Molecular modification from known antimycobacterial lead” (Eur J Med Chem, 2014):
Converted amounts (≈) assume the structure as drawn.

Columns and labels:
[1] = system: Mycobacterium tuberculosis; test: Antitubercular activity against Mycobacterium tuberculosis H37Rv ATCC 27294 after 28 days by two-fold serial dilution method; assay type: functional; settings: H37Rv ATCC 27294, 672 h
How it was run: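 Agar dilution on Middlebrook 7H11 with OADC, compound incorporated as two-fold serial dilutions. Inoculum from fresh 7H11/OADC slants, adjusted to 1 mg/mL wet weight in 0.05% Tween 80 saline and diluted 10^-2 to about 10⁷ cfu/mL, then spotted onto the drug-containing agar. Growth read after 28 days. MIC taken as the lowest concentration giving complete inhibition.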

[2] = Selectivity index of cytotoxicity against mouse RAW264.7 cells to antitubercular activity against Mycobacterium tuberculosis H37Rv ATCC 27294; assay type: toxicity, cell-based; settings: read-out: Selectivity Index
[3] = Cytotoxicity against mouse RAW264.7 cells assessed as growth inhibition at 50 uM after 72 hrs by MTT assay; assay type: cell-based; settings: read-out: GI
How it was run: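 RAW 264.7 cells were exposed to compound for 72 h. Viability was read as cellular conversion of MTT to formazan using a non-radioactive cell proliferation kit. Results were expressed as percentage growth inhibition.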

[4] = system: Mycobacterium tuberculosis; test: Antitubercular activity against Mycobacterium tuberculosis H37Rv ATCC 27294 after 28 days by two-fold serial dilution method in presence of efflux pump inhibitor verapamil; assay type: functional; settings: H37Rv ATCC 27294, 672 h

SMILES	MIC [1] [µM]	selectivity ratio [2]	inhibition at 72 h, 50 µM [3] [%]	MIC [4] [µM]
CN1CCc2c(sc(NC(=O)c3cccc([N+](=O)[O-])c3)c2C(N)=O)C1	34.6 (≈ 12.5 µg/mL)	–	–	–
CC(=O)N1CCc2c(sc(NC(=O)C3CC3)c2C(N)=O)C1	81.2 (≈ 24.9 µg/mL)	–	–	–
NC(=O)c1c(NC(=O)c2ccc(Oc3ccccc3)cc2)sc2c1CCCCCC2	3.7 (≈ 1.56 µg/mL)	> 10	22.2	1.23
O=C(O)c1cn(C2CC2)c2cc(N3CCNCC3)c(F)cc2c1=O [CIPROFLOXACIN]	9.41 (≈ 3.12 µg/mL)	–	–	9.41
COc1ccccc1C(=O)Nc1sc2c(c1C(N)=O)CCN(C)C2	36.1 (≈ 12.5 µg/mL)	–	–	–
CC(=O)Nc1sc2c(c1C(N)=O)CCN(C(C)=O)C2	88.6 (≈ 24.9 µg/mL)	–	–	–
NC(=O)c1c(NC(=O)c2cccc3ccccc23)sc2c1CCCCCC2	13.2 (≈ 4.99 µg/mL)	–	28.3	3.29
CC(=O)N1CCc2c(sc(NC(=O)c3ccccc3)c2C(N)=O)C1	72.7 (≈ 24.9 µg/mL)	–	–	–
CN1CCc2c(sc(NC(=O)c3ccccc3)c2C(N)=O)C1	37.9 (≈ 11.9 µg/mL)	–	–	–
Cc1ccc(C(=O)Nc2sc3c(c2C(N)=O)CCN(C)C3)cc1	37.9 (≈ 12.5 µg/mL)	–	–	–
CN1CCc2c(sc(NC(=O)c3cccc4ccccc34)c2C(N)=O)C1	17.1 (≈ 6.24 µg/mL)	–	28.4	8.53
NC(=O)c1c(NC(=O)c2cccc([N+](=O)[O-])c2)sc2c1CCCCCC2	16.7 (≈ 6.24 µg/mL)	–	36.1	16.7
CN1CCc2c(sc(NC(=O)C3CCCC3)c2C(N)=O)C1	5.06 (≈ 1.56 µg/mL)	–	18.2	5.06
NC(=O)c1c(NC(=O)C2CCCCC2)sc2c1CCCCCC2	9.33 (≈ 3.12 µg/mL)	–	16.6	3.11
CC(=O)N1CCc2c(sc(NC(=O)C3CCCCC3)c2C(N)=O)C1	71.4 (≈ 25 µg/mL)	–	–	–
CN1CCc2c(sc(NC(=O)C3CC3)c2C(N)=O)C1	5.57 (≈ 1.56 µg/mL)	–	22.2	2.78
CC(=O)Nc1sc2c(c1C(N)=O)CCCCCC2	18.7 (≈ 4.99 µg/mL)	–	24.6	9.36

SMILES	MIC [1] [µM]	selectivity ratio [2]	inhibition at 72 h, 50 µM [3] [%]	MIC [4] [µM]
CN1CCc2c(sc(NC(=O)C3CCCCC3)c2C(N)=O)C1	7.76 (≈ 2.49 µg/mL)	–	18.3	2.58
CC(=O)N1CCc2c(sc(NC(=O)c3cccc4ccccc34)c2C(N)=O)C1	63.5 (≈ 25 µg/mL)	–	–	–
NC(=O)c1c(NC(=O)C2CCCC2)sc2c1CCCCCC2	9.73 (≈ 3.12 µg/mL)	–	18.3	9.73
NC(=O)c1c(NC(=O)c2ccccc2)sc2c1CCCCCC2	15.2 (≈ 4.99 µg/mL)	–	26.6	5.06
COc1ccccc1C(=O)Nc1sc2c(c1C(N)=O)CCN(C(C)=O)C2	66.8 (≈ 25 µg/mL)	–	–	–
CN1CCc2c(sc(NC(=O)c3ccc(Oc4ccccc4)cc3)c2C(N)=O)C1	30.6 (≈ 12.5 µg/mL)	–	–	–
CC(=O)N1CCc2c(sc(NC(=O)c3ccc(C)cc3)c2C(N)=O)C1	69.8 (≈ 24.9 µg/mL)	–	–	–
CC(=O)N1CCc2c(sc(NC(=O)c3cccc([N+](=O)[O-])c3)c2C(N)=O)C1	64.3 (≈ 25 µg/mL)	–	–	–
CC(=O)N1CCc2c(sc(NC(=O)c3cccs3)c2C(N)=O)C1	9.15 (≈ 3.2 µg/mL)	13	–	4.57
COc1ccccc1C(=O)Nc1sc2c(c1C(N)=O)CCCCCC2	13.9 (≈ 4.99 µg/mL)	–	24.8	6.96
CC(=O)N1CCc2c(sc(NC(=O)c3ccc(Oc4ccccc4)cc3)c2C(N)=O)C1	57.3 (≈ 25 µg/mL)	–	–	–
CC[C@@H](CO)NCCN[C@@H](CC)CO [ETHAMBUTOL]	7.64 (≈ 1.56 µg/mL)	–	–	3.82
NC(=O)c1c(NC(=O)C2CC2)sc2c1CCCCCC2	17.1 (≈ 4.99 µg/mL)	–	16.9	8.53
CC(=O)Nc1sc2c(c1C(N)=O)CCN(C)C2	39.4 (≈ 9.99 µg/mL)	–	–	–
Cc1ccc(C(=O)Nc2sc3c(c2C(N)=O)CCCCCC3)cc1	4.54 (≈ 1.55 µg/mL)	–	20.5	2.27
NNC(=O)c1ccncc1 [ISONIAZID]	0.72 (≈ 0.0987 µg/mL)	–	–	0.72
CC(=O)N1CCc2c(sc(NC(=O)C3CCCC3)c2C(N)=O)C1	74.4 (≈ 25 µg/mL)	–	–	–
